Data from ChEMBL document CHEMBL1649306, “Arylimidamide DB766, a potential chemotherapeutic candidate for Chagas' disease treatment” (Antimicrob Agents Chemother, 2010).
Values joined by “and” are separate entries in the source; they are usually repeats but may differ in a detail not shown here. Equal entries are not always repeated. Active and inactive are the calls of the source. No cut-off for these calls is given here.

Assays:
[1] = tested on: Mus musculus; assay: Toxicity in […](H-2k) mouse assessed as effect on GPT level at 100 mg/kg/day, po; type: organism-based; parameters: route oral; settings: in vivo
[2] = Cardiotoxicity against Swiss-Webster mouse cardiomyocytes assessed as creatine kinase cardiac isotype level by MTT assay; type: toxicity, Heart, Cardiomyocyte; settings: read-out: LC50 (the source's name)
How it was run: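 Embryonic cardiomyocytes from Swiss mice, uninfected, exposed to 0 to 96 μM in DMEM at 37°C. Viability followed by CK-MB released into culture supernatant, alongside light-microscopy checks of morphology and spontaneous contraction; assays at least three times in duplicate.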

[3] = tested on: Trypanosoma cruzi; assay: Antitrypanosomal activity against Trypanosoma cruzi Y bloodstream forms infected in Swiss-Webster mouse assessed as reduction in parasite-induced weight loss in mouse at 50 mg/kg/day, ip administered 5 days postinfection for 10 consecutive days measured on day 120; type: functional, organism-based
How it was run: (§1)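 Body weight of infected, treated mice followed from 0 to 120 dpi.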

[4] = tested on: Trypanosoma cruzi; assay: Antitrypanosomal activity against bloodstream forms of Trypanosoma cruzi Y after 24 hrs by light microscopy in presence of 96% mouse blood; type: functional, organism-based
How it was run: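 Bloodstream trypomastigotes held at 4°C in freshly isolated mouse blood (96%) with serial dilutions up to 32 μM. Live motile parasites counted by light microscopy in a Neubauer chamber, giving an IC50 for each exposure time.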

[5] = tested on: Trypanosoma cruzi; assay: Antitrypanosomal activity against Trypanosoma cruzi Y bloodstream forms infected in Swiss-Webster mouse assessed as survival rate of mouse at 100 mg/kg/day, ip administered 8 days postinfection measured on day 120; type: functional; settings: route intraperitoneal
How it was run: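 Every-other-day i.p. dosing (5 doses, each 48 h apart) of 100 mg/kg/day in male Swiss mice inoculated with 10^4 Y-strain bloodstream trypomastigotes, n ≥ 6 parasitemia-positive animals. Mortality recorded daily up to 120 dpi as cumulative percentage.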

[6] = tested on: Trypanosoma cruzi; assay: Selectivity ratio of IC50 for Trypanosoma cruzi Y bloodstream forms to IC50 for Trypanosoma cruzi Y amastigotes; type: functional
[7] = tested on: Trypanosoma cruzi; assay: Antitrypanosomal activity against Trypanosoma cruzi Y bloodstream forms after 2 hrs by light microscopy; type: functional, organism-based
How it was run: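 Bloodstream trypomastigotes from infected Swiss mice at peak parasitemia, 5.0 × 10^6 cells/ml in RPMI 1640 with 5% FBS. Exposed at 37°C to serial dilutions from 0 to 32 μM. Motile live parasites counted by light microscopy in a Neubauer chamber, then IC50 calculated.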

[8] = tested on: Trypanosoma cruzi; assay: Antitrypanosomal activity against Trypanosoma cruzi Columbian bloodstream forms infected in C3H mouse assessed as survival of mouse at 100 mg/kg/day, po administered 5 days postinfection for 10 consecutive days measured after 31 days; type: functional
How it was run: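 Male C3H/He (H-2k) mice infected i.p. with 5 × 10^3 Colombian-strain bloodstream trypomastigotes; only parasitemia-positive mice grouped (n ≥ 6). DB766 100 mg/kg/day given i.p. (0.1 ml) or by gavage (0.1 ml), daily for 10 treatments. Parasitemia by Pizzi-Brener method; mortality checked daily, expressed as cumulative percentage.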

[9] = tested on: Trypanosoma cruzi; assay: Antitrypanosomal activity against Trypanosoma cruzi Y bloodstream forms infected in Swiss-Webster mouse assessed as decrease in parasitemia at 100 mg/kg/day, ip administered 8 days postinfection measured on day 120; type: functional; settings: route intraperitoneal
How it was run: (§2)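 Male Swiss mice infected i.p. with 10^4 Y strain bloodstream forms. Given 0.2 ml i.p. at 5 and 8 dpi, or daily for 10 days from 5 dpi; reference drug given by gavage. Parasitemia measured by the Pizzi-Brener method, cumulative mortality checked daily to 120 dpi, n ≥ 6 per group.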

[10] = tested on: Mus musculus; assay: Toxicity in […](H-2k) mouse assessed as effect on GPT level at 100 mg/kg/day, […]; type: organism-based; settings: in vivo
[11] = tested on: Trypanosoma cruzi; assay: Antitrypanosomal activity against Trypanosoma cruzi 875 epimastigotes after 24 hrs by light microscopy; type: functional, organism-based; settings: Trypanosoma cruzi, 875, 24 h
How it was run: (§3)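 Epimastigotes from 5-day exponential cultures, 5 × 10^6 parasites/ml in LIT medium, incubated at 28°C up to 96 h with DB766 0 to 32 μM or Bz 0 to 250 μM. Counted daily in a Neubauer chamber. IC50 averaged from at least three determinations in duplicate.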

[12] = tested on: Mus musculus; assay: Toxicity in […](H-2k) mouse assessed as mortality at cumulative dose of 200 mg/kg, ip measured after 48 hrs; type: organism-based; parameters: dose 200 mg/kg, route intraperitoneal; settings: in vivo
How it was run: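 Uninfected 8–10-week-old female and male Swiss Webster and C3H/He (H-2k) mice injected i.p. on day 1 every 2 h with escalating doses: 5, 15, 30, 50 and 100 mg/kg (cumulative 20, 50, 100, 200 mg/kg). Toxic and subtoxic signs inspected on days 2–3 per OECD guidelines; tolerated dose set at 48 h.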

[13] = tested on: Trypanosoma cruzi; assay: Antitrypanosomal activity against Trypanosoma cruzi 960 epimastigotes after 24 hrs by light microscopy; type: functional, organism-based; settings: Trypanosoma cruzi, 960, 24 h; how it was run: as §3
[14] = tested on: Trypanosoma cruzi; assay: Antitrypanosomal activity against Trypanosoma cruzi Y bloodstream forms infected in Swiss-Webster mouse assessed as survival of mouse at 25 mg/kg/day, ip administered 5 days postinfection for 10 consecutive days measured on day 120; type: functional, organism-based; how it was run: as §2
[15] = tested on: Trypanosoma cruzi; assay: Antitrypanosomal activity against Trypanosoma cruzi Y bloodstream forms infected in Swiss-Webster mouse assessed as decrease in parasite load at 50 mg/kg/day, ip administered 5 days postinfection for 10 consecutive days measured after 8 days; type: functional; parameters: scale not given: the % may be the effect or the level left; settings: route intraperitoneal
How it was run: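 Eight-week-old male Swiss mice infected i.p. with 10^4 Y-strain bloodstream trypomastigotes; parasitemia-positive mice only (n ≥ 6). Dosing i.p. (0.2 ml) daily for 10 consecutive days from parasitemia onset (5 dpi). Parasitemia at the 8 dpi peak counted by Pizzi-Brener method; reduction relative to infected untreated group.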

[16] = tested on: Trypanosoma cruzi; assay: Antitrypanosomal activity against bloodstream forms of Trypanosoma cruzi Y infected in Swiss mouse cardiomyocytes assessed as intracellular parasitemia at 10.6 uM after 72 hrs by Pizzi-Brener method; type: functional, organism-based
[17] = tested on: Trypanosoma cruzi; assay: Antitrypanosomal activity against Trypanosoma cruzi Y bloodstream forms infected in Swiss-Webster mouse assessed as decrease in parasite load at 25 mg/kg/day, ip administered 5 days postinfection for 10 consecutive days measured after 8 days; type: functional; parameters: scale not given: the % may be the effect or the level left; settings: route intraperitoneal; how it was run: as §2
[18] = tested on: Trypanosoma cruzi; assay: Antitrypanosomal activity against bloodstream forms of Trypanosoma cruzi Y after 24 hrs by light microscopy in presence of 50% mouse blood; type: functional, organism-based
How it was run: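 Bloodstream trypomastigotes kept at 4°C for 24 h in freshly isolated 50% mouse blood with serial dilutions (up to 32 μM). Motile live parasites counted in a Neubauer chamber by light microscopy; IC50 calculated as concentration reducing parasite number by 50%.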

[19] = tested on: Trypanosoma cruzi; assay: Antitrypanosomal activity against Trypanosoma cruzi Y infected in Swiss-Webster mouse assessed as decrease in parasite-induced weight loss at 100 mg/kg/day, po administered 5 days post-infection for 10 consecutive days measured on day 120; type: functional, organism-based; how it was run: as §1
[20] = tested on: Trypanosoma cruzi; assay: Antitrypanosomal activity against Trypanosoma cruzi Y epimastigotes after 24 hrs by light microscopy; type: functional, organism-based; how it was run: as §3
[21] = tested on: Mus musculus; assay: Toxicity in male Swiss-Webster mouse assessed as weight loss at cumulative dose of 200 mg/kg, ip measured after 48 hrs; type: organism-based; parameters: dose 200 mg/kg, route intraperitoneal; settings: in vivo
How it was run: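 Acute toxicity in 8–10-week-old Swiss Webster mice. i.p. injections every 2 h of 5, 15, 30, 50 and 100 mg/kg (cumulative 200 mg/kg) on day 1. Toxic and subtoxic signs inspected on days 2 and 3 per OECD guidelines; outcome read 48 h after injection.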

[22] = tested on: Trypanosoma cruzi; assay: Antitrypanosomal activity against Trypanosoma cruzi Y bloodstream forms infected in Swiss-Webster mouse assessed as reduction in parasite-induced weight loss at 100 mg/kg/day, ip administered 5 days postinfection for 10 consecutive days measured after 120 days; type: functional, organism-based; how it was run: as §1

In the case of `CC(C)Oc1cc(NC(=N)c2ccccn2)ccc1-c1ccc(-c2ccc(NC(=N)c3ccccn3)cc2OC(C)C)o1`, the Activity [1] is reported as “Non-toxic”, the CC50 [2] is reported as greater than 10600 nM and the Activity [3] is reported as “inactive”. The IC50 [4] was 60 nM, the Activity [5] was 60% and the Selectivity ratio [6] was >533 and 714. It also gave an IC50 [7] of 1140 nM, an Activity [8] of 100% and an inhibition in vivo at 100 mg/kg/day [9] greater than 99%. The Activity [10] was “Non-toxic”, the IC50 [11] was 60 nM and the IC90 [11] was 240 nM. The Activity [12] was “Non-toxic”, the IC50 [13] was 90 nM and the IC90 [13] was 280 nM. The Activity [14] was “Active”, the Activity [15] was 98% and the IC50 [16] was 25 nM. For the same compound, the Activity [17] was 88%, the IC50 [18] was 710 nM and the Activity [19] was “inactive”. It also gave an IC50 [20] of 70 nM, an IC90 [20] of 220 nM and an Activity [21] of 10%. For the same compound, the Activity [22] was “Active”.
